Common to all, as to details: in vivo
Data set [1] has as its system Rattus norvegicus. The data set can be described thus: Cmax in Wistar rat at 25.4 mg/kg, po assessed as L-dopa level. It counts as ADME, organism-based. Also noted: dose 25.4 mg/kg, route oral. The essentials:
(§1)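 Naïve male Wistar rats (250–500 g), fasted overnight, dosed orally in 0.9% saline with benserazide (10 mg/kg) at dose equivalent to 12.5 mg/kg L-dopa. Heparinised tail-vein blood at various times; plasma extracted with 20% TFA in 10 mM metabisulphite with warfarin internal standard; L-dopa quantified by LC-MS/MS (positive ESI) against plasma standard curve 0.39–50 µM.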

For data set [2], the system named is Rattus norvegicus. The data set can be described thus: AUC (0 to 4 hrs) in Wistar rat at 25.4 mg/kg, po assessed as L-dopa level. It counts as ADME, organism-based, Plasma. Also noted: time < 4 hr, dose 25.4 mg/kg, route oral. In short, it runs like this:
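Naïve male Wistar rats (250–500 g), fasted overnight, dosed with compound in 0.9% saline together with benserazide (10 mg/kg), at a dose molar-equivalent to 12.5 mg/kg L-dopa. Heparinised tail-vein blood was sampled at intervals and the plasma stored at −80 °C. L-dopa was extracted with 20% TFA/10 mM metabisulphite plus warfarin internal standard and quantified by LC-MS/MS (positive ESI) against plasma standard curves.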

Data set [3] deals with Rattus norvegicus. The data set can be described thus: Apparent half life in Wistar rat at 25.4 mg/kg, po assessed as L-dopa level. It counts as ADME, organism-based. More on the design: dose 25.4 mg/kg, route oral. In short, it runs like this: as §1

As for `CC(C)CC(=O)Oc1ccc(C[C@H](N)C(N)=O)cc1OC(=O)CC(C)C.Cl`, the Cmax in data set [1] turned out to be 860 ng/mL. In addition, the AUC in data set [2] amounted to 98 µg·min/mL. Besides, the t1/2 in data set [3] was 1.3 h.

As a reminder, the Cmax is the highest concentration seen after dosing. What is called AUC is the area under the concentration-time curve, a measure of exposure.

The record behind these values is ChEMBL document CHEMBL1240480, “Design, synthesis and biological evaluation of L-dopa amide derivatives as potential prodrugs for the treatment of Parkinson's disease” (Eur J Med Chem, 2010).
